# RORA inh: inhibitors of human nuclear receptor RORA; CHO-K1 Gal4-RORA LBD luciferase reporter, luminescence; inhibition, % at 10 µM; actives 0.43% (n = 65,000); AID 561;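 active means inhibition above the mean of all tested compounds plus 3 SD, cut at about 52% in these data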;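 further: 0% = RORA-transfected cells with DMSO and 100% = mock-transfected cells lacking RORA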
# Target sequence (P35398 whole entry, looked up, the tested form may be a part): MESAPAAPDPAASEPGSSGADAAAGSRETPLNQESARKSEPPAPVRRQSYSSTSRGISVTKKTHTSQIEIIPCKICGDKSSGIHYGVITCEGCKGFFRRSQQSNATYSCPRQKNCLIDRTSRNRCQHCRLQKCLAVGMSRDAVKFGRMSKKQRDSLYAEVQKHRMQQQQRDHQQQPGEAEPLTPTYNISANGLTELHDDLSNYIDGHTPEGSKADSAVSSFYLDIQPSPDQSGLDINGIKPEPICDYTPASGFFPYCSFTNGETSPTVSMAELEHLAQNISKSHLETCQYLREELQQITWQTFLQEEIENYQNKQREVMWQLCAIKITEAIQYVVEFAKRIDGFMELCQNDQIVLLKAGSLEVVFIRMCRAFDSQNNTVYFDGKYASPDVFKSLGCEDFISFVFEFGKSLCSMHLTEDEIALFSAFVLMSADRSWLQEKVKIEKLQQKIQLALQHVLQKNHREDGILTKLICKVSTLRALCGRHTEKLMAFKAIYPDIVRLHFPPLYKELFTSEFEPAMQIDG
#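 Test system – CHO-K1 Gal4-RORA LBD luciferase reporter cells · Schedule – 20 h at 37 °C · Signal – luminescence from basal luciferase reporter expression · Measure – percent inhibition of basal reporter luminescence, control-normalized · Control set – -RORA mock-transfected DMSO wells 100%, +RORA DMSO wells 0%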
# * hit, by the source's call. Shown is part of a subset that was picked to be rich in hits.
SMILES,RORA inh
COc1cc2c(cc1OC)C(C)N(C(=O)c1cc3ccccc3o1)CC2 (stereo unspecified),64*
Cc1cc(C)nc(SC2=CS(=O)(=O)c3ccccc32)n1,65*
CCCCOc1ccc(S(=O)(=O)N2CCCCCC2)cc1,-12
O=C(Nc1ccccc1)OCc1ccccn1,-60
CCOC(=O)C1=C(C)Nc2nc(SCC)[nH]c(=O)c2C1c1ccncc1 (stereo unspecified),-3
O=C1Nc2cc(Cl)cnc2N2CCCC12 (stereo unspecified),-9
CCOC(=O)NC(Nc1nc2ccccc2s1)(C(=O)OCC)C(F)(F)F (stereo unspecified),-25
COC(=O)CSc1nnc2c(C)cc3cc4c(cc3n12)OCCO4,7
CC1(C)C(c2ccccc2)=NC(c2ccc(F)cc2)N1O (stereo unspecified),-2
Cc1cc(C)n(-c2ccc3cccc(NS(C)(=O)=O)c3n2)n1,67*
COc1ccc(-n2ncc3c(N(C)C4CCCCC4)ncnc32)cc1,76*
CCN(C(=O)c1ccc(C(C)(C)C)cc1)c1nnc(Cn2nnc3ccccc32)s1,66*
Cc1ccc(S(=O)(=O)N(C)Cc2ccc(-c3nnc4n3CCC4)cc2)cc1,14
Cc1noc(C)c1COC(=O)CCc1nc2ccccc2c(=O)[nH]1,4
FC(F)(F)c1cc(-c2ccccc2)nc(N2CCCCCC2)n1,6
COc1ccc(CCn2c(=N)c(C#N)cc3c(=O)n4ccccc4nc32)cc1,10
O=C(Nc1cccc(F)c1)C1CCN(C(=O)Cc2ccccc2)CC1,16
CC(=O)OCC(OC(C)=O)C(OC(C)=O)C(OC(C)=O)C(=O)Nc1ccc(C)cc1 (stereo unspecified),3
c1ccc(-n2nc3c(ccc4cnnc43)[nH]2)cc1,-55
NC(=O)c1nn(-c2ccccc2)nc1N,19
CCCCCn1c(CN2CCN(Cc3ccccc3)CC2)nc2c1c(=O)n(C)c(=O)n2C,12
CCOc1ccc(OCc2cccc(C(=O)N3CCOCC3)c2)cc1,77*
O=C(O)[C@H](Cc1ccccc1)NC(=O)N1CCOCC1,9
Cn1c(OCc2cccnc2)nc2c1c(=O)n(Cc1ccc(Br)cc1)c(=O)n2C,-2
O=C(c1ccco1)N1CCN(c2ccc(Cl)cc2)CC1,-98
SMILES,RORA inh
COc1ccc(Nc2nc(C)c3ccccc3n2)cc1,-55
Cn1nnc(NC(=O)CSc2nnnn2-c2ccc(F)cc2)n1,17
CCOc1ccc(C(=O)Nc2ccc(Cl)cn2)cc1Cl,-86
O=c1c2ccccc2cnn1-c1nc2ccccc2s1,90*
COc1ccc(-c2nsc3c(N4CCN(S(=O)(=O)c5ccccc5)CC4)ncnc23)cc1,14
COC(=O)[C@@H](NC(=O)NC1CCCc2ccccc21)C(C)C (stereo partly specified),27
O=C(Nc1ccc2c(c1)OCO2)C1CCCCN1S(=O)(=O)c1ccc(F)cc1 (stereo unspecified),8
Cc1ccc(-c2csc3ncnc(Sc4nnc(CN5CCCCCC5=O)o4)c23)cc1,57*
O=C(c1ccc(Br)cc1)C1CCc2occc2C1=O (stereo unspecified),0
Cn1c(Cn2c(=O)sc3ccccc32)nnc1SCC(=O)N1CCc2ccccc21,-17
COc1ccc(O)c(C(=O)CC(=O)c2ccc(F)cc2)c1,58*
CSCCC(NC=C1C(=O)OC(C)(C)OC1=O)C(=O)O (stereo unspecified),9
Cc1ccc(-c2csc(N3CCC(NS(=O)(=O)c4ccc5c(c4)OCCO5)CC3)n2)cc1,70*
CCOC(=O)C1=C(C)SC2=NS(=O)(=O)CCN21,4
O=C(CSc1nnc(-c2cccnc2)n1-c1ccccc1)Nc1ccc2c(c1)OCO2,-10
CCOC(=O)COc1ccc2c(c1)C(=O)CC(C)(C)O2,-14
CCS(=O)(=O)N1CCC(C(=O)NCCCN2CCCC2)CC1,-4
CCc1ccc(-c2cn3nc(C)c(C)nc3n2)cc1,86*
COc1ccc(Nc2nc(C)cc(C)c2C#N)cc1,-4
COc1cc(C2C3C(C)N(C)C(=O)N(C)C3N(C)C(=O)N2C)ccc1O (stereo unspecified),13
COc1ccc2nc(NCc3ccccc3)[nH]c2c1,-52
Cc1ccc(-c2cc3c(nn2)-c2ccccc2C3=O)cc1,83*
Cc1nnc(SCC(=O)Nc2ccc3c(c2)COC3=O)n1-c1ccccc1,6
Cn1c(CNc2ccccc2)cc(=O)n(C)c1=O,2
Cn1c(CCNC(=O)c2ccccc2F)nnc1SCc1nc2ccccc2c(=O)[nH]1,0
SMILES,RORA inh
c1cncc(Oc2cccc(Oc3cccnc3)c2)c1,8
CCOC(=O)C(C(=O)OCC)C(CC(=O)C1CC1)c1ccccc1 (stereo unspecified),7
O=C(NCCCn1ccnc1)c1cc(-c2cccs2)on1,-92
COc1ccc2cc3c(N)c(C(=O)N4CCCC4)sc3nc2c1,8
CC(=O)OC1=C(C#N)Cn2ccc3cccc1c32,-4
CCCCNC(=O)CCCn1c(=O)c2ccccc2n(CC(=O)NCCC2=CCCCC2)c1=O,11
O=C(NCc1cccnc1)C1CCN(S(=O)(=O)N2CCOCC2)CC1,1
COc1ccc(OC)c(-n2nnnc2SCC(=O)Nc2ccc(C(=O)N3CCCCC3)cc2)c1,-7
O=C(Cc1cccs1)Nc1nc2ccccc2s1,-58
CCOC(=O)c1c(C)[nH]c(C(=O)COC(=O)CNC(=O)C2CCCCC2)c1C,23
CCN(C(=O)c1cccs1)c1nnc(-c2ccncc2)s1,0
Cc1ccc2c(c1)N(CC(=O)NCCc1c[nH]c3ccccc13)C(=O)CO2,3
Cc1oc2cc(O)cc(O)c2c(=O)c1-c1ccc2c(c1)OCCCO2,-58
COC(=O)/C=C/S(=O)(=O)c1ccc(NC(C)=O)cc1,-2

# Bioassay records: PubChem, The Scripps Research Institute Molecular Screening Center
